Test results taken from ChEMBL document CHEMBL1154716, “Synthesis of some new S-triazine based chalcones and their derivatives as potent antimicrobial agents” (2010).
Converted amounts (≈) assume the structure as drawn. The source made the active and inactive calls. The rule behind the calls is not given here.

Columns and labels:
[1] = test system: Listeria monocytogenes; test: Antimicrobial activity against Listeria monocytogenes at 1 umol/spot after 18 hrs by TLC-bioautographic method; format: functional
Outline: (§1)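 TLC bioautography. Samples are spotted on silica gel TLC plates, then sprayed with bacteria (1.0 × 10^5 cfu/ml) in tryptic soy broth. Plates are incubated 18 h at 37 C and sprayed with 3% aqueous p-iodonitrotetrazolium violet. After a further 3 h, growth is stopped with 70% EtOH. White zones on a pink background are scored as inhibition-zone diameter with standard errors.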

[2] = test system: Enterobacter cloacae; test: Antimicrobial activity against Enterobacter cloacae at 1 umol/disk after 24 hrs by disk diffusion assay; format: functional
Outline: (§2)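 Disc diffusion on 4 mm filter discs. Bacteria are grown overnight in LB at 28 C, then adjusted in saline to 1.0 × 10^5 cfu/ml. The suspension is mixed into top agar over peptone agar plates. Plates are incubated 24 h at 28 C, and growth-inhibition zone diameter is measured. Streptomycin and ampicillin controls are applied from a 1 mg/ml stock. Tests are done in duplicate.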

[3] = test system: Bacillus cereus; test: Antimicrobial activity against Bacillus cereus after 24 hrs by microdilution technique; format: functional
Outline: (§3)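 Broth microdilution in LB medium. Inoculum is 1.0 × 10^4 cfu per well, from a saline-adjusted suspension of 1.0 × 10^5 cfu/ml. Compounds are dissolved in DMSO. Incubated 24 h at 28 C. MIC is the lowest concentration with no visible growth under a binocular microscope. MBC is read by subculture into fresh broth for 72 h, with no growth taken as 99.5% kill. OD is read at 655 nm.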

[4] = test system: Micrococcus flavus; test: Antimicrobial activity against Micrococcus flavus at 1 umol/disk after 24 hrs by disk diffusion assay; format: functional; outline: as §2
[5] = test system: Listeria monocytogenes; test: Antimicrobial activity against Listeria monocytogenes after 24 hrs by microdilution technique; format: functional; outline: as §3
[6] = test system: Salmonella typhimurium; test: Antimicrobial activity against Salmonella Typhimurium after 24 hrs by microdilution technique; format: functional, Salmonella enterica subsp. enterica serovar Typhimurium; conditions: Salmonella enterica; outline: as §3
[7] = test system: Salmonella typhimurium; test: Antimicrobial activity against Salmonella Typhimurium at 10 ug/disk after 24 hrs by disk diffusion assay; format: functional, organism-based; conditions: Salmonella enterica subsp. enterica serovar Typhimurium; outline: as §2
[8] = test system: Listeria monocytogenes; test: Antimicrobial activity against Listeria monocytogenes at 10 ug/disk after 24 hrs by disk diffusion assay; format: functional; outline: as §2
[9] = test system: Bacillus cereus; test: Antimicrobial activity against Bacillus cereus at 1 umol/spot after 18 hrs by TLC-bioautographic method; format: functional; outline: as §1
[10] = test system: Pseudomonas aeruginosa; test: Antimicrobial activity against Pseudomonas aeruginosa after 24 hrs by microdilution technique; format: functional; outline: as §3
[11] = test system: Bacillus cereus; test: Antimicrobial activity against Bacillus cereus at 10 ug/disk after 24 hrs by disk diffusion assay; format: functional; outline: as §2
[12] = test system: Escherichia coli; test: Antimicrobial activity against Escherichia coli at 1 umol/spot after 18 hrs by TLC-bioautographic method; format: functional; outline: as §1
[13] = test system: Enterobacter cloacae; test: Antimicrobial activity against Enterobacter cloacae after 24 hrs by microdilution technique; format: functional; outline: as §3
[14] = test system: Staphylococcus aureus; test: Antimicrobial activity against Staphylococcus aureus at 1 umol/disk after 24 hrs by disk diffusion assay; format: functional; outline: as §2
[15] = test system: Pseudomonas aeruginosa; test: Antimicrobial activity against Pseudomonas aeruginosa at 10 ug/disk after 24 hrs by disk diffusion assay; format: functional; outline: as §2
[16] = test system: Escherichia coli; test: Antimicrobial activity against Escherichia coli at 10 ug/disk after 24 hrs by disk diffusion assay; format: functional; outline: as §2
[17] = test system: Micrococcus flavus; test: Antimicrobial activity against Micrococcus flavus at 10 ug/disk after 24 hrs by disk diffusion assay; format: functional; outline: as §2
[18] = test system: Micrococcus flavus; test: Antimicrobial activity against Micrococcus flavus after 24 hrs by microdilution technique; format: functional; outline: as §3
[19] = test system: Staphylococcus aureus; test: Antimicrobial activity against Staphylococcus aureus at 10 ug/disk after 24 hrs by disk diffusion assay; format: functional; outline: as §2
[20] = test system: Staphylococcus aureus; test: Antimicrobial activity against Staphylococcus aureus after 24 hrs by microdilution technique; format: functional; outline: as §3
[21] = test system: Pseudomonas aeruginosa; test: Antimicrobial activity against Pseudomonas aeruginosa at 1 umol/spot after 18 hrs by TLC-bioautographic method; format: functional; outline: as §1
[22] = test system: Escherichia coli; test: Antimicrobial activity against Escherichia coli at 1 umol/disk after 24 hrs by disk diffusion assay; format: functional; outline: as §2
[23] = test system: Escherichia coli; test: Antimicrobial activity against Escherichia coli after 24 hrs by microdilution technique; format: functional; outline: as §3
[24] = test system: Listeria monocytogenes; test: Antimicrobial activity against Listeria monocytogenes at 1 umol/disk after 24 hrs by disk diffusion assay; format: functional; outline: as §2
[25] = test system: Bacillus cereus; test: Antimicrobial activity against Bacillus cereus at 1 umol/disk after 24 hrs by disk diffusion assay; format: functional; outline: as §2
[26] = test system: Salmonella typhimurium; test: Antimicrobial activity against Salmonella Typhimurium at 1 umol/disk after 24 hrs by disk diffusion assay; format: functional, organism-based; conditions: Salmonella enterica subsp. enterica serovar Typhimurium; outline: as §2
[27] = test system: Enterobacter cloacae; test: Antimicrobial activity against Enterobacter cloacae at 10 ug/disk after 24 hrs by disk diffusion assay; format: functional; outline: as §2
[28] = test system: Enterobacter cloacae; test: Antimicrobial activity against Enterobacter cloacae at 1 umol/spot after 18 hrs by TLC-bioautographic method; format: functional; outline: as §1
[29] = test system: Staphylococcus aureus; test: Antimicrobial activity against Staphylococcus aureus at 1 umol/spot after 18 hrs by TLC-bioautographic method; format: functional; outline: as §1
[30] = test system: Pseudomonas aeruginosa; test: Antimicrobial activity against Pseudomonas aeruginosa at 1 umol/disk after 24 hrs by disk diffusion assay; format: functional; outline: as §2
[31] = test system: Micrococcus flavus; test: Antimicrobial activity against Micrococcus flavus at 1 umol/spot after 18 hrs by TLC-bioautographic method; format: functional; outline: as §1
[32] = test system: Salmonella typhimurium; test: Antimicrobial activity against Salmonella Typhimurium at 1 umol/spot after 18 hrs by TLC-bioautographic method; format: functional, Salmonella enterica subsp. enterica serovar Typhimurium; outline: as §1

O=C(/C=C/c1ccc([N+](=O)[O-])cc1)c1ccc(Nc2nc(Nc3ccccc3)nc(Nc3ccccc3)n2)cc1
inhibition zone (IZ) [1]: 0.07 millimeter | inhibition zone (IZ) [2]: inactive | MBC [3]: 378 µM (≈ 200 µg/mL) | MIC [3]: 189 µM (≈ 100 µg/mL) | inhibition zone (IZ) [4]: inactive | MBC [5]: 756 µM (≈ 400 µg/mL) | MIC [5]: 378 µM (≈ 200 µg/mL) | MBC [6]: 756 µM (≈ 400 µg/mL) | MIC [6]: 378 µM (≈ 200 µg/mL) | inhibition zone (IZ) [7]: inactive | inhibition zone (IZ) [8]: inactive | inhibition zone (IZ) [9]: inactive | MBC [10]: 756 µM (≈ 400 µg/mL) | MIC [10]: 378 µM (≈ 200 µg/mL) | inhibition zone (IZ) [11]: inactive | inhibition zone (IZ) [12]: inactive | MBC [13]: 378 µM (≈ 200 µg/mL) | MIC [13]: 189 µM (≈ 100 µg/mL) | inhibition zone (IZ) [14]: inactive | inhibition zone (IZ) [15]: inactive | zone of inhibition at 10 µg/disc ([16]; read-out: IZ): 6 mm | inhibition zone (IZ) [17]: inactive | MBC [18]: 378 µM (≈ 200 µg/mL) | MIC [18]: 189 µM (≈ 100 µg/mL) | inhibition zone (IZ) [19]: inactive | MBC [20]: 756 µM (≈ 400 µg/mL) | MIC [20]: 378 µM (≈ 200 µg/mL) | inhibition zone (IZ) [21]: inactive | inhibition zone (IZ) [22]: 0.03 millimeter | MBC [23]: 378 µM (≈ 200 µg/mL) | MIC [23]: 189 µM (≈ 100 µg/mL) | inhibition zone (IZ) [24]: inactive | inhibition zone (IZ) [25]: inactive | inhibition zone (IZ) [26]: inactive | inhibition zone (IZ) [27]: inactive | inhibition zone (IZ) [28]: 0.09 millimeter | inhibition zone (IZ) [29]: inactive | inhibition zone (IZ) [30]: inactive | inhibition zone (IZ) [31]: 0.05 millimeter | inhibition zone (IZ) [32]: 0.08 millimeter

CC(=O)N1N=C(c2ccc(Nc3nc(Nc4ccccc4)nc(Nc4ccccc4)n3)cc2)CC1c1cccs1 (stereo not given)
inhibition zone (IZ) [1]: 0.08 millimeter | inhibition zone (IZ) [2]: inactive | MBC [3]: 376 µM (≈ 206 µg/mL) | MIC [3]: 188 µM (≈ 103 µg/mL) | inhibition zone (IZ) [4]: inactive | MBC [5]: 732 µM (≈ 400 µg/mL) | MIC [5]: 732 µM (≈ 400 µg/mL) | MBC [6]: 732 µM (≈ 400 µg/mL) | MIC [6]: 376 µM (≈ 206 µg/mL) | inhibition zone (IZ) [7]: inactive | inhibition zone (IZ) [8]: inactive | inhibition zone (IZ) [9]: 0.08 millimeter | MBC [10]: 732 µM (≈ 400 µg/mL) | MIC [10]: 376 µM (≈ 206 µg/mL) | inhibition zone (IZ) [11]: inactive | inhibition zone (IZ) [12]: inactive | MBC [13]: 732 µM (≈ 400 µg/mL) | MIC [13]: 732 µM (≈ 400 µg/mL) | inhibition zone (IZ) [14]: inactive | inhibition zone (IZ) [15]: inactive | inhibition zone (IZ) [16]: inactive | inhibition zone (IZ) [17]: inactive | MBC [18]: 376 µM (≈ 206 µg/mL) | MIC [18]: 188 µM (≈ 103 µg/mL) | inhibition zone (IZ) [19]: inactive | MBC [20]: 732 µM (≈ 400 µg/mL) | MIC [20]: 376 µM (≈ 206 µg/mL) | inhibition zone (IZ) [21]: inactive | inhibition zone (IZ) [22]: inactive | MBC [23]: 376 µM (≈ 206 µg/mL) | MIC [23]: 188 µM (≈ 103 µg/mL) | inhibition zone (IZ) [24]: inactive | inhibition zone (IZ) [25]: inactive | inhibition zone (IZ) [26]: inactive | inhibition zone (IZ) [27]: inactive | inhibition zone (IZ) [28]: 0.1 millimeter | inhibition zone (IZ) [29]: inactive | inhibition zone (IZ) [30]: inactive | inhibition zone (IZ) [31]: inactive | inhibition zone (IZ) ([32]; Salmonella enterica subsp. enterica serovar Typhimurium): inactive
